H69AR growth 86K: proliferation blockers of H69AR lung cancer cells, primary screen, cell-based, human, 86K library; H69AR lung tumor viability, ATP luminescence, 72 h; active compounds read low; viability, % at 10 µM; hit rate 6% among 85,000; AID 598, 2007;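 active means viability at or below 40%; inactive means viability above 40%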;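 further: multidrug resistant small cell line overexpressing MRP-1 efflux transporter; 100% = mean luminescence of untreated control wells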
Lung fibro prol: antiproliferative effect on LL 47 fibroblasts – human, LL 47 cells, CellTiter-Glo luminescence, primary screen; viability, % at 10 µM; hit rate 1.1% among 85,000; LL 47 human lung fibroblast viability, ATP luminescence; active compounds read low;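 active means viability at or below 50% in the single dose screen; inactive means viability above 50%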;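 further: compound exposure lasted 72 h before the ATP readout; 100% = median luminescence of untreated cell-only wells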
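material = human LL 47 lung fibroblast cells | dosing = compounds added from tenfold dosing solution, 0.1% DMSO final | timing = overnight cell rest, 72 h compound treatment at 37 °C | measured by = CellTiter-Glo luminescence measuring cellular ATP | evaluation = % viability versus median cells-only luminescence | control set = cell-only wells, no compound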
HUVEC inhibit: inhibitors of HUVEC proliferation, primary screen, cell-based, 384-well; CellTiter-Glo luminescence, 72 h; active compounds read low; viability, % at 10 µM (by protocol); hit rate 1.1% among 86,000;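 active means viability at or below 30%; inactive means viability above 30%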;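 further: 100% = median luminescence of DMSO-only cell control wells on each plate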
HCT116 bCat-KO: primary screen for growth suppressors in beta-catenin knockout HCT116 cells (colon tumor, human) | HCT116 beta-catenin knockout viability, CellTiter-Glo, 60 h; active compounds read low | viability, % at 10 µM | hit rate 1.5% among 140,000 | AID 818, 2007;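 active means viability at or under a set limit, the compound median less 4 SD, cut at about 6% in these data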;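 further: 0% = Hyamine 1622 control at 20 µM and 100% = untreated cell control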
HCT116 PTEN-null: growth suppression of PTEN-null HCT116, primary screen, cell-based, CellTiter-Glo. HCT116 PTEN-null viability, 60 h; active compounds read low. viability, % at 10 µM. hit rate 1.2% among 140,000;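 active means viability at or below a set limit, 4 SD under the median of all tested compounds, cut at about 3.7% in these data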;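 further: PTEN knockout HCT116 line with beta catenin targeted HCT116 as companion control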
Starred values were filed as active, the others as inactive; nt = no result given. Shown is part of a subset that was picked to be rich in hits.

SMILES	H69AR growth 86K	Lung fibro prol	HUVEC inhibit	HCT116 bCat-KO	HCT116 PTEN-null
Cc1cc(N)n2ncc(-c3ccccc3)c2n1	72	95	95	90	102
COc1cc2nc(N3CCN(C(=O)c4ccco4)CC3)nc(N)c2cc1OC	10*	22*	87	7	5
CC(=O)NN1C(=O)/C(=C/c2ccc(C(C)C)cc2)SC1=S	nt	nt	nt	86	87
COc1ccccc1CNC(=O)/C=C/c1ccc(S(=O)(=O)NCc2ccco2)cc1	nt	nt	nt	66	66
COc1cccc(-c2nnc(NC(=O)C3CCCCC3)o2)c1	79	90	100	77	79
Cc1ccc(C(=O)N2CCOCC2)cc1S(=O)(=O)Nc1cccc(C)c1C	81	98	95	90	95
COc1cc(CN2C(=S)NC(C)(C)CC2(C)O)cc(OC)c1 (configuration not stated)	nt	nt	nt	93	107
Cc1nc(SCC(=O)c2cc3ccccc3oc2=O)c(C#N)c(-c2ccccc2)c1C(=O)Nc1ccccc1	nt	nt	nt	1.4*	1.7*
O=C(CCSc1ccc(Cl)cc1)N1CCN(c2ncccn2)CC1	101	45*	100	94	95
CCOc1ccc2nc(COC(=O)c3ccco3)c(C(C)=O)[n+]([O-])c2c1	77	106	85	98	91
OC1(c2cccc(C(F)(F)F)c2)CCN(c2ccc(-c3ccccc3)nn2)CC1	nt	102	92	90	89
CCOC(=O)c1ccc(N=c2sc(C(=O)OC)cc(=O)n2Cc2ccco2)cc1	1.3*	69	29*	2.2*	2.2*
COC(=O)c1ccc2c(=O)n(CCCCCC(=O)NCc3ccc4c(c3)OCO4)c(=O)[nH]c2c1	87	94	98	104	94
CCSc1nnc(NC(=O)c2cnccn2)s1	49	nt	97	nt	nt
Cn1c(=O)c2c(nc(CN3CCN(Cc4ccccc4)CC3)n2Cc2ccc(Cl)cc2)n(C)c1=O	10*	45*	70	16	25
Nc1c(Br)cc2oc(-c3ccccc3)nc2c1Br	22*	81	83	68	74
CCCCCn1c(N2CCC(Cc3ccccc3)CC2)nc2c1c(=O)[nH]c(=O)n2C	20*	93	7.5*	nt	nt
CN1c2ccccc2-c2nc3ccccc3n2C1c1ccccn1 (configuration not stated)	58	99	99	86	87
FC(F)(F)c1nc2ccccc2n2c(-c3ccc(Cl)cc3)nnc12	nt	nt	nt	4.8*	10
Cc1oc2c(cc(NS(=O)(=O)c3ccc4c5c(cccc35)C(=O)N4)c3ccccc32)c1C(=O)OC(C)C	31*	90	63	68	53
O=C(Nc1ccc(Cl)cc1-c1nc2ccccc2s1)c1ccco1	30*	90	42	63	65
C=C(CCC(=O)c1ccccc1)C(=O)c1ccccc1	nt	nt	nt	0.4*	0.5*
O=C(C#Cc1ccccc1)c1cccc([N+](=O)[O-])c1	1.4*	18*	45	2.4*	2.1*
Oc1ccc(CN2CCCCC2)c2cccnc12	0.7*	3.1*	63	2.3*	1.2*
N#CC1=C(N)N2C(=C(C#N)C1c1ccc(Br)cc1)Nc1ccccc12 (configuration not stated)	nt	nt	nt	1.9*	2.2*
SMILES	H69AR growth 86K	Lung fibro prol	HUVEC inhibit	HCT116 bCat-KO	HCT116 PTEN-null
Cc1cccc(-n2c(SCC(=O)Nc3ccc4c(c3)OCO4)nnc2-c2ccoc2C)c1	9.2*	59	48	98	92
COc1cccc(COc2cc3ccccc3nc2C)c1	nt	nt	nt	15	23
Oc1ccccc1C=NCC(O)c1ccccc1 (configuration not stated)	nt	nt	nt	97	98
COc1ccc(-c2c3c(nc4sc5c(Cl)nc(C)nc5c24)CCC3)cc1	nt	nt	nt	1.2*	1.5*
Cc1ccc2nc(NCCCO)nc(-c3ccccc3)c2c1	8.9*	73	64	23	26
CCCCCCn1cnc2c(c1=O)c1nc3ccccc3nc1n2/N=C/c1ccco1	85	97	74	96	96
CCN(CC)c1nc(OCCNC(=O)Nc2ccccc2)nc(N(CC)CC)n1	59	103	77	90	77
O=C(c1ccc(COc2ccccc2Br)o1)N1N=C(C(F)F)CC1(O)C(F)F (configuration not stated)	nt	nt	nt	99	104
CCOC(=O)CSc1nc2cc(OC)ccc2cc1C#N	96	85	73	19	28
O=[N+]([O-])c1ccc(Sc2nnnn2-c2ccccc2)c(Cl)c1	5.1*	44*	51	18	19

Screening results: PubChem, SRMLSC
